# Published values gathered from unrelated publications.
# Organism: Mycolicibacterium smegmatis
# Observed: microbial growth
SMILES,assay,test system,setting,MIC
CCCCc1ccc(-c2c[nH]c(N)n2)cc1,,ATCC700084 MC^2155,48 h,150 µM
CO/N=C(\C(=O)N[C@@H]1C(=O)N2C(C(=O)O)=C(COC(C)=O)CS[C@H]12)c1csc(N)n1,resazurin,MC^2155,24 h,75 µg/mL
Cc1ccc(Nc2nc(-c3cc(C(=O)Nc4ccccc4)no3)cs2)cc1,,MC2155,,> 64 µg/mL
CC[C@@H](CO)NCCN[C@@H](CC)CO,resazurin,MC^2155,24 h,0.78 µg/mL
NC[C@@H]1O[C@H](O[C@H]2[C@@H](O)[C@H](O[C@@H]3[C@@H](O)[C@H](N)C[C@H](N)[C@H]3O[C@H]3O[C@H](CO)[C@@H](O)[C@H](O)[C@H]3N)O[C@@H]2CO)[C@H](N)[C@@H](O)[C@@H]1O,broth dilution,,72 h,0.5 µg/mL
CCCCCOc1ccc(-c2c[nH]c(N)n2)cc1,,ATCC700084 MC^2155,48 h,150 µM
O=C(Nc1ccccc1)c1cc(-c2csc(Nc3ccc(Cl)cc3)n2)on1,,MC2155,,> 64 µg/mL
CO[C@H]1/C=C/O[C@@]2(C)Oc3c(C)c(O)c4c(O)c(c(/C=N/N5CCN(C)CC5)c(O)c4c3C2=O)NC(=O)/C(C)=C\C=C\[C@H](C)[C@H](O)[C@@H](C)[C@@H](O)[C@@H](C)[C@H](OC(C)=O)[C@@H]1C,broth dilution,ATCC700084 MC^2155,,8 µg/mL
C[C@H]1c2cccc(O)c2C(=O)C2=C(O)[C@]3(O)C(=O)C(C(N)=O)=C(O)[C@@H](N(C)C)[C@@H]3[C@@H](O)[C@@H]21,resazurin,MC^2155,24 h,0.11 µg/mL
C/C(=N\NC(=N)N)c1ccc(-c2ccc(/C(C)=N/Nc3ccccc3Cl)cc2)cc1.Cl,,MC2155,,213 µg/mL
Cc1ccc(Nc2nc(-c3cc(C(=O)Nc4ccsc4)no3)cs2)cc1,,MC2155,,> 64 µg/mL
NC[C@H]1O[C@H](O[C@H]2[C@H](O)[C@@H](O[C@H]3O[C@H](CO)[C@@H](O)[C@H](N)[C@H]3O)[C@H](N)C[C@@H]2N)[C@H](N)C[C@@H]1O,broth dilution,,72 h,1 µg/mL
CC[C@H]1OC(=O)[C@H](C)[C@@H](O[C@H]2C[C@@](C)(OC)[C@@H](O)[C@H](C)O2)[C@H](C)[C@@H](O[C@@H]2O[C@H](C)C[C@H](N(C)C)[C@H]2O)[C@](C)(OC)C[C@@H](C)C(=O)[C@H](C)[C@@H](O)[C@]1(C)O,resazurin,MC^2155,24 h,0.36 µg/mL
CCCCCCc1ccc(-c2nc(N)[nH]c2C(F)(F)F)cc1,broth dilution,ATCC700084 MC^2155,,> 200 µM
C[C@H]1COc2c(N3CCN(C)CC3)c(F)cc3c(=O)c(C(=O)O)cn1c23,resazurin,MC^2155,24 h,0.14 µg/mL
CCOCCOc1ccc(-c2c[nH]c(N)n2)cc1,,ATCC700084 MC^2155,48 h,> 200 µM
